Source: PubChem
Shown are actives, neighbours in structure and some others; about 3.1% of the full set was active somewhere.
HCV core dimer = blocks dimerization of HCV core protein | TR-FRET GST/Flag-core106 dimerization, 1536-well | inhibition, % at 5 µM | hit rate 0.33% among 300,000;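 active = inhibition above the mean of all tested compounds plus 3 SD, set per screening campaign, cut at about 45% in these data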
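Assay system: Tagged HCV core106 pair (GST and Flag) | Buffer or medium: KF-containing HEPES buffer, pH 7.45, DTT, CHAPS, BSA | Also added: Eu donor and XL665 acceptor anti-tag antibodies | Dosing: One concentration, 5 µM, in 0.5% DMSO | Timing: 4 h at 22.5 °C | Technique: TR-FRET 671 and 617 nm emission | Repeats: Singlicate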
PP1 counter = blocks human PP1-alpha phosphatase, a PP5 counter-screen; P62136; purified PP1alpha, OMFP fluorescence; inhibition, % at 6.7 µM; hit rate 0.9% among 320,000;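 active = inhibition above the mean inhibition of all tested compounds plus 3 SD, computed separately for each screening campaign, cut at about 15% in these data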
Myeloid diff MLP = promotes myeloid progenitor differentiation; ER-HoxA9 myeloid progenitors, lysozyme-GFP differentiation, flow cytometry; calls only at 10 µM; hit rate 1% among 360,000;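 active = normalized GFP-positive differentiation at or above the plate's own cutoff, the solvent-only control mean plus 3 SD; inconclusive = no clear call, values can overlap the other calls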;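 also: cells exposed to compound for four days before flow analysis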
PP5 primary = inhibitors of human protein phosphatase 5 (PP5); purified PP5c, OMFP substrate fluorescence; hit rate 0.18% among 320,000; inhibition, % at 6.7 µM;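 active = inhibition above the campaign's mean inhibition across all tested compounds plus 3 SD, cut at about 9.5% in these data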;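 also: 0% = DMSO only and 100% = 100 µM cantharidin control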
Target sequence (P53041 whole entry, looked up): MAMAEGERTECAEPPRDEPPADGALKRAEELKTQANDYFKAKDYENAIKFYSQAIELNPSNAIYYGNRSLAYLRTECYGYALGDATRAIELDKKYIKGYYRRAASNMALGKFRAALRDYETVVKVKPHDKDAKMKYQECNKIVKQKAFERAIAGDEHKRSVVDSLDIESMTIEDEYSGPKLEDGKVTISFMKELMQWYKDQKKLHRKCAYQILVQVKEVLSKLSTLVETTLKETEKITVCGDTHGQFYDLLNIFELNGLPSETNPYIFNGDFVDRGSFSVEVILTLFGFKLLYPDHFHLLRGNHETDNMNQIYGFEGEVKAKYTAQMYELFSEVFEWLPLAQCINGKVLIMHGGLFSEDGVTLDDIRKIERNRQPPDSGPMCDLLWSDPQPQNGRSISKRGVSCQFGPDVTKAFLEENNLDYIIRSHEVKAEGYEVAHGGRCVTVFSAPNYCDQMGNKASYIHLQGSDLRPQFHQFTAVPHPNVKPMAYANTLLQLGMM
Fh CTSL1 inh = counter-screen for PFM18AAP inhibitors: inhibitors of F. hepatica cathepsin L1; recombinant F. hepatica cathepsin L1, Z-Leu-Arg-MCA fluorescence; inhibition, % at 5.96 µM; hit rate 0.49% among 300,000;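 active = inhibition above the mean of all tested compounds plus 3 SD, set per screening campaign, cut at about 17% in these data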;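 also: 0% = plate median of test compound wells and 100% = 1 µM Z-Phe-Ala-diazomethylketone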
NadD inh = NadD (S. aureus) enzyme inhibition. purified NadD enzyme, colorimetric absorbance read-out. inhibition, % at 20 µM. hit rate 0.78% among 360,000. AID 602399; in the data active = inhibition above about 26%
Myeloid diff CP1 = compounds promoting myeloid differentiation; ER-HoxA9 myeloid progenitors, GFP/Mac1 double-positive flow; calls only; shares compounds with Myeloid diff MLP; hit rate 2% among 2,300;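 active = share of green or green-and-red cells above 9 and 9% in run 1 or 4 and 3% in run 2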
GFP autofluor = counter-screen for myeloid differentiation promoters: compound fluorescence. shares compounds with Myeloid diff MLP. ER-HoxA9 myeloid progenitors, no estrogen, GFP autofluorescence flow cytometry; vehicle wells 0%, positive control 100%. fluorescence response, % (concentration not given with the values). hit rate 7.4% among 2,300. AID 651707;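 active = over 5% cells positive for green fluorescent reporter, or over 2% positive for both it and APC stain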;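 also: range taken on the double positive population between DMSO and positive control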
Numbers without * were called inactive; i = inactive; ? = inconclusive; nt = not tested or not shown; + = active, no number.

SMILES	HCV core dimer	PP1 counter	Myeloid diff MLP	PP5 primary	Fh CTSL1 inh	NadD inh	Myeloid diff CP1	GFP autofluor
CCOC(=O)c1ccc(NCn2c(=O)oc3ccccc32)cc1	-4.9	-4.4	i	-1.3	-6.7	-5.8	i	44.5*
COc1ccccc1NS(=O)(=O)c1cc(NC(=O)C2CCC2)ccc1N1CCCCC1	12.4	7.7	i	3.9	3.7	20.1	nt	nt
COc1ccc(/C=N/Nc2ccc([N+](=O)[O-])cc2)cc1O	-11.2	1.1	i	1.1	4.6	-9.4	nt	nt
COc1ccc2nc(NC(=O)c3ccc([N+](=O)[O-])o3)sc2c1	27.7	5.6	i	5.0	6.4	0.3	i	0.6
COc1ccc(CCC(=O)NNC(=O)Nc2ccccc2Cl)cc1	nt	nt	i	nt	nt	-9.6	nt	nt
CCN(C(=O)CN1CCc2ccccc21)c1c(N)n(Cc2ccccc2)c(=O)[nH]c1=O	-4.5	-0.6	i	-0.7	-2.5	4.3	i	0.2
C[N+]1(C)CCC(=C(c2ccccc2)c2ccccc2)CC1	-3.6	1.5	i	-6.7	2.0	-6.8	nt	nt
CC(C)C[C@@H](CN1CCCC1CN1C(=S)NC[C@@H]1Cc1ccccc1)N1C[C@H](Cc2ccccc2)N(CCc2ccccc2)C1=S (stereo partly drawn)	nt	nt	i	nt	nt	20.2	nt	nt
CCN(CC)S(=O)(=O)c1ccc(N/N=C/c2ccc(O)cc2)nc1	-3.2	-2.0	i	2.8	-2.1	-1.9	i	0.0
O=C(CCNS(=O)(=O)c1ccc2c(c1)CCC(=O)N2)NCc1ccc2c(c1)OCO2	1.2	-3.5	i	0.8	-2.9	1.2	i	0.9
CC(NC(=O)/C=C/c1ccco1)c1nc2ccccc2n1Cc1c(Cl)cccc1Cl (stereo not drawn)	35.0	3.7	i	0.7	-0.7	11.9	nt	nt
Cc1nn(Cc2ccc(C(=O)NN)cc2)c(C)c1Cl	-3.8	-4.3	i	1.4	-8.0	6.9	nt	nt
C[C@@H]1CN([C@H](C)CO)C(=O)CCCn2cc(nn2)CO[C@H]1CN(C)C(=O)Nc1ccnc(N2CCOCC2)c1	nt	nt	i	nt	nt	-7.5	nt	nt
COc1ccc(NC(=O)c2ccc([N+](=O)[O-])o2)cc1	-9.0	0.3	+	2.2	11.1	-0.3	i	0.0
CSC(=NS(=O)(=O)c1ccc(N)cc1)NS(=O)(=O)c1cccs1	nt	nt	i	nt	nt	-1.8	nt	nt
O=C(c1ccc(S(=O)(=O)c2ccccc2Cl)c([N+](=O)[O-])c1)N1CCCCCC1	0.9	0.8	+	-1.1	1.2	-1.9	i	0.0
CCOC(=O)c1c(NC(=O)c2nn(CC)cc2Br)c(C#N)cn1-c1ccccc1	5.9	3.4	+	-0.3	9.2	2.0	+	0.0
CCCCn1nc(NC(=O)COC)c2cc3cc(OC)ccc3nc21	-1.8	-3.0	i	0.3	-5.9	-2.0	i	0.3
CC(C)CN(C(=O)COC(=O)C12CC3CC(CC(C3)C1)C2)c1c(N)n(Cc2ccccc2)c(=O)[nH]c1=O	-1.4	-2.7	+	0.0	4.9	4.4	i	9.5*
CCc1ccc(C(=O)C(C)OC(=O)Cc2n[nH]c(=O)c3ccccc23)cc1 (stereo not drawn)	4.3	-1.6	+	-0.2	1.5	-1.7	i	0.0
CCCNC(=O)NC(=O)CSc1nc2ccccc2n1CC(C)C	2.6	-3.4	i	-0.2	5.4	1.7	i	0.3
CCCc1cc(=O)[nH]c(SCCc2ccccc2)n1	-1.5	3.8	i	1.1	-1.8	-4.8	nt	nt
Fc1ccc(-c2ccc3c(c2)C2CC3CCN2)cc1 (stereo not drawn)	nt	nt	i	nt	nt	8.1	nt	nt
COc1ccc(S(=O)(=O)N2CCC(C(=O)NCCC(=O)Nc3nccs3)CC2)cc1	-4.8	2.9	i	2.5	0.7	4.2	nt	nt
C=CCN1C(=O)C(O)(CC(=O)c2ccc(OC)cc2OC)c2cc(Br)ccc21 (stereo not drawn)	1.6	-0.3	i	4.4	0.6	-1.1	i	0.0
SMILES	HCV core dimer	PP1 counter	Myeloid diff MLP	PP5 primary	Fh CTSL1 inh	NadD inh	Myeloid diff CP1	GFP autofluor
COc1cc([N+](=O)[O-])cc(/C=N/NC(=O)c2cc(C)nc3ccccc23)c1O	-7.1	4.4	i	-1.3	0.9	3.5	nt	nt
FC(F)(F)C(F)(F)C(F)(F)c1nc2nc(Cl)c(Cl)nc2[nH]1	nt	nt	i	nt	nt	-3.0	nt	nt
COCC(=O)N(C)C[C@H]1Oc2ncc(C#C[C@H](C)O)cc2C(=O)N([C@@H](C)CO)C[C@H]1C	nt	nt	+	nt	nt	8.2	i	0.0
Cc1ccc(C(=O)NC(=S)Nc2ccc(-c3ccc(CO)o3)cc2)cc1	22.2	1.8	i	2.4	2.6	-0.3	nt	nt
Cc1ccc(NC(=O)Cn2nnc(C(=O)NCc3cccs3)c2N)cc1F	-5.7	0.5	+	-0.9	-3.7	-6.1	i	0.2
CC1(C(=O)NS(=O)(=O)c2ccc(Cl)cc2)CCN1C(=O)Cc1ccc(Cl)cc1Cl (stereo not drawn)	nt	nt	i	nt	nt	-5.5	nt	nt
O=C(CCCN1C(=O)C(=Cc2ccc3c(c2)OCO3)SC1=S)Nc1ccc(C(=O)O)c(O)c1	nt	nt	i	nt	nt	24.6	i	0.2
O=c1oc(-c2cccs2)nc2c1cnn2-c1ccccc1	7.1	-0.3	i	1.9	3.5	-4.3	i	1.1
COc1ccc(F)cc1-c1cc(NC(C)=O)c2ncc(-c3cc(OC)c(OC)c(OC)c3)n2c1	nt	nt	+	nt	nt	-1.9	i	0.0
O=C(CCCN1C(=O)/C(=C/c2ccco2)SC1=S)Nc1cccc(C(=O)O)c1	1.9	2.4	i	0.8	-1.2	-4.8	+	0.0
N=C1C(c2nc3ccccc3s2)=C(O)CN1Cc1ccco1	3.4	-2.7	+	-1.8	1.4	1.2	i	0.0
COc1ccc(-n2nc(C(=O)NCC(=O)N3CCN(c4cccc(Cl)c4)CC3)c3ccccc3c2=O)c(OC)c1	25.1	3.4	i	3.9	0.5	9.9	i	0.0
Clc1cccc(-c2cc3nc4c(c(NCc5ccco5)n3n2)CCCC4)c1	1.2	4.7	+	1.7	3.7	0.1	i	0.0
CC(=O)Oc1ccc(/C=C2/SC(=S)N(Cc3ccccc3)C2=O)cc1	2.0	-1.2	+	0.2	-0.5	-5.1	i	37.5*
O=C(COc1ccc2c3c(c(=O)oc2c1)CCC3)Nc1ccccn1	2.2	1.4	i	-0.4	-0.9	6.0	nt	nt
CC1(C)C[C@H](O)[C@]2(CO)[C@H](O)C[C@]3(C)C(=CCC4[C@@]5(C)CC[C@H](O)C(C)(C)C5CC[C@]43C)[C@@H]2C1 (stereo partly drawn)	nt	nt	i	nt	nt	5.2	nt	nt
CCC(=S)/C=C1\Sc2ccccc2N1CCCS(=O)(=O)O	-3.0	-1.5	i	1.6	4.0	2.7	i	3.7
Cc1cc(S(=O)(=O)N2CCCCC2CCNC(=O)C(=O)NCc2cccnc2)ccc1F (stereo not drawn)	-1.5	-4.4	i	-1.6	1.9	-0.3	nt	nt
COC(=O)Cc1c(C)c2ccc(OC(=O)c3ccccc3)cc2oc1=O	8.8	4.5	i	0.8	-4.6	-7.0	i	0.0
COc1cc(/C=C2\CC/C(=C\c3cc(OC)c(OC)c(OC)c3)C2=O)cc(OC)c1OC	7.2	-0.6	+	4.0	0.1	-11.2	i	0.0
